Measurements: ChEMBL document CHEMBL1641445, “Synthesis, antiprotozoal, antimicrobial, β-hematin inhibition, cytotoxicity and methemoglobin (MetHb) formation activities of bis(8-aminoquinolines)” (Bioorg Med Chem, 2011)
Active and inactive are the calls of the source. No cut-off for these calls is given here.

Assays:
[1] = Hematotoxicity against RBC assessed as formation of methemoglobin at 20 ug/ml relative to control; format: cell-based; details: erythrocyte
Outline: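 Metabolism-linked methemoglobin toxicity in vitro. Percent MetHb formation was determined at 20 µg/mL of compound relative to vehicle control.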

[2] = tested on: Plasmodium falciparum; experiment: Antimalarial activity against chloroquine-resistant Plasmodium falciparum W2 by LDH assay; format: functional, organism-based; details: Plasmodium falciparum, W2; read-out: IC50
Outline: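 Antiplasmodial activity was measured in vitro against P. falciparum blood-stage cultures. Read-out was parasite lactate dehydrogenase (LDH) activity, with IC50 values expressed in µg/mL. The same protocol was used for the D6 and W2 strains.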

[3] = tested on: Vero; experiment: Cytotoxicity against african green monkey Vero cells up to 10 ug/ml by neutral red assay; format: cell-based; details: chlorocebus sabaeus
Outline: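 Vero (monkey kidney) cells were exposed up to a highest concentration of 10 µg/mL. Viability was read by neutral red uptake.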

[4] = Inhibition of beta-hematin formation; format: functional
[5] = tested on: Leishmania donovani; experiment: Antileishmanial activity against promastigotes of Leishmania donovani by alamar blue assay; format: functional, organism-based; details: Leishmania donovani
[6] = tested on: Plasmodium berghei; experiment: Antimalarial activity against Plasmodium berghei infected in mouse assessed as negative parasitemia level at 100 mg/kg, po qd for 4 days measured up to 7 days; format: functional, organism-based; parameters: dose 100 mg/kg
Outline: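 Mice infected with P. berghei (sensitive strain), 6 per group, dosed orally at 10–100 mg/kg/day × 4. Suppression meant negative parasitemia in all treated animals up to D+7. Survivors were counted at D+60.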

[7] = tested on: Staphylococcus aureus; experiment: Antibacterial activity against Staphylococcus aureus by CLSI method; format: functional, organism-based
[8] = tested on: Staphylococcus aureus; experiment: Antibacterial activity against methicillin-resistant Staphylococcus aureus ATCC 43300 by CLSI method; format: functional, organism-based
Outline: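 Broth dilution method (NCCLS M7-A5). […] MIC is the lowest concentration allowing no detectable growth. MBC is the lowest concentration killing the organism. Highest test concentration was 20 µg/mL.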

[9] = tested on: Mycobacterium intracellulare; experiment: Antibacterial activity against Mycobacterium intracellular ATCC 23068 by CLSI method; format: functional, organism-based
[10] = tested on: Mycobacterium intracellulare; experiment: Antibacterial activity against Mycobacterium intracellular ATCC 23068 at 20 ug/ml by CLSI method; format: functional, organism-based
[11] = tested on: Candida albicans; experiment: Antifungal activity against Candida albicans ATCC 90028; format: functional, organism-based
[12] = tested on: Candida albicans; experiment: Antifungal activity against Candida albicans ATCC 90028 at 20 ug/ml; format: functional, organism-based
[13] = tested on: Cryptococcus neoformans; experiment: Antifungal activity against Cryptococcus neoformans ATCC 90113; format: functional, organism-based
[14] = tested on: Aspergillus fumigatus; experiment: Antifungal activity against Aspergillus fumigatus ATCC 90906 at 20 ug/ml; format: functional, organism-based
[15] = tested on: Nakaseomyces glabratus; experiment: Antifungal activity against Candida glabrata at 20 ug/ml; format: functional, organism-based
[16] = tested on: Pichia kudriavzevii; experiment: Antifungal activity against Candida krusei at 20 ug/ml; format: functional, organism-based

SMILES: COc1cc(NC(C)CCCNC(=O)NC(CCCCN)C(=O)NCCCC(C)Nc2cc(OC)cc3ccc(C(C)(C)C)nc23)c2nc(C(C)(C)C)ccc2c1.Cl (single isomer, unassigned)
- Methemoglobin formation [1]: 2.25%
- IC50 [2]: 1.3 µg/mL
- Activity [3]: Non-toxic
- IC50 [4]: 45 µM
- IC90 [5]: 36 µg/mL
- IC50 ([5]; read-out: IC50): 21 µg/mL
- Activity [6]: Active
- IC50 [7]: 2.58 µg/mL
- MBC [7]: 5 µg/mL
- MIC [7]: 5 µg/mL
- IC50 [8]: 1.97 µg/mL
- MBC [8]: 5 µg/mL
- MIC [8]: 5 µg/mL
- IC50 [9]: 7.12 µg/mL
- MIC [9]: 20 µg/mL
- MBC [10]: inactive
- IC50 [11]: 17.9 µg/mL
- MIC [11]: 20 µg/mL
- MFC [12]: inactive
- IC50 [13]: 6.45 µg/mL
- MFC [13]: 10 µg/mL
- MIC [13]: 10 µg/mL
- Activity [14]: inactive
- Activity [15]: inactive
- Activity [16]: inactive
